Laboratory results: ChEMBL document CHEMBL5257036, “Benzophenone-nucleoside derivatives as telomerase inhibitors: Design, synthesis and anticancer evaluation in vitro and in vivo” (Eur J Med Chem, 2016)
pIC50: −log10 of the molar value.

Columns and labels:
[1] = test system: HeLa; assay: Antiproliferative activity against human HeLa cells measured after 48 hrs by MTT assay; format: functional, cell-based
How it was run: (§1)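 Cells grown to log phase in RPMI 1640 with 10% FBS, seeded at 3 × 10⁴ cells/mL, and preincubated 24 h at 37 °C, 5% CO₂. Compounds were added at pre-set concentrations to 6 wells each, with doxorubicin as reference, and exposed for 48 h. MTT was then added and absorbance read at 570 nm.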

[2] = test system: SGC-7901; assay: Antiproliferative activity against human SGC-7901 cells measured after 48 hrs by MTT assay; format: functional, cell-based; conditions: SGC-7901, 48 h; how it was run: as §1
[3] = test system: SMMC-7721; assay: Antiproliferative activity against human SMMC-7721 cells measured after 48 hrs by MTT assay; format: functional, cell-based; conditions: SMMC-7721, 48 h; how it was run: as §1
[4] = test system: HepG2; assay: Antiproliferative activity against human HepG2 cells measured after 48 hrs by MTT assay; format: functional, cell-based; conditions: HepG2, 48 h; how it was run: as §1
[5] = biological target: Telomerase reverse transcriptase (Homo sapiens, UniProt O14746); assay: Inhibition of telomerase activity in human SGC-7901 cells incubated for 24 hrs by TRAP-PCR-ELISA assay; format: cell-based
How it was run: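 Extract was mixed with TRAP reaction mix, incubated 25 °C for 30 min, then 35 PCR cycles (94/50/72 °C). Products detected by anti-DIG-peroxidase ELISA at 490 nm; mean ± SD.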

Sequence of Telomerase reverse transcriptase (O14746 whole entry): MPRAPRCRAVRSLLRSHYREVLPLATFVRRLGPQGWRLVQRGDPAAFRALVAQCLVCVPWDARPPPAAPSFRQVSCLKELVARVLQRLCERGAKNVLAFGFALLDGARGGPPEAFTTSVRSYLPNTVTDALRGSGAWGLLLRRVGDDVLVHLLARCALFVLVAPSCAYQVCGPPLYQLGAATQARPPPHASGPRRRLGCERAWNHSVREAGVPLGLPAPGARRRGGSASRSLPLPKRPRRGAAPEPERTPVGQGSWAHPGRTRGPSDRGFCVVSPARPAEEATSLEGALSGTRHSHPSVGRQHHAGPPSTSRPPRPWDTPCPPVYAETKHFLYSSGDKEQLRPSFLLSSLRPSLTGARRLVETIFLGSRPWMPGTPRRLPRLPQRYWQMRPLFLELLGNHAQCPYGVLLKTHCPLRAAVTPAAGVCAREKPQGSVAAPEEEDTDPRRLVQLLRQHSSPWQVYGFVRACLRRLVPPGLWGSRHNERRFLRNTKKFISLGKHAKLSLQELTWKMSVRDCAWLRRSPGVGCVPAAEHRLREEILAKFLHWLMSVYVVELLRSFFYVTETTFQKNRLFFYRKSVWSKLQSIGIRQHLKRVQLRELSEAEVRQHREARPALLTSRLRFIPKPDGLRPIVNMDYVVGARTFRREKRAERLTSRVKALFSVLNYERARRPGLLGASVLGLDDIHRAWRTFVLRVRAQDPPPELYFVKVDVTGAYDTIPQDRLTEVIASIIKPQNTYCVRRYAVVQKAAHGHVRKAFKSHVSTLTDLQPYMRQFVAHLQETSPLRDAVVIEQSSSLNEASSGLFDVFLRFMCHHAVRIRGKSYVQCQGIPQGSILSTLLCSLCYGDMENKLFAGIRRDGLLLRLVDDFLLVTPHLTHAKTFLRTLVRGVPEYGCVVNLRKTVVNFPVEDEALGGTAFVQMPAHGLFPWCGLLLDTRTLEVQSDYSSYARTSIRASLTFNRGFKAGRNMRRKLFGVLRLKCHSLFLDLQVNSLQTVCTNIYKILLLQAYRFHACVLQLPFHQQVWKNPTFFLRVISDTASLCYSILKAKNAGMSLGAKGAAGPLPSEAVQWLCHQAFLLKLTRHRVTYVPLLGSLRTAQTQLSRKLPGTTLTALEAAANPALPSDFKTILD

SMILES | pIC50 [1] | pIC50 [2] | pIC50 [3] | pIC50 [4] | pIC50 [5]
COc1ccc(C(=O)c2ccc([N+](=O)[O-])cc2)cc1OCC(=O)OC[C@@H]1C=C[C@H](n2cc(C)c(=O)[nH]c2=O)O1 | 4.30 | 4.32 | – | – | –
COc1cc(OC)c(C(=O)c2ccc(OC)c(OC(=O)CCC(=O)OC[C@@H]3C=C[C@H](n4cc(C)c(=O)[nH]c4=O)O3)c2)cc1OC | 5.58 | 5.64 | 5.54 | 5.16 | 5.19
COc1ccc(C(=O)c2cccc(Cl)c2)cc1OC(=O)CCC(=O)OC[C@@H]1C=C[C@H](n2cc(C)c(=O)[nH]c2=O)O1 | 5.19 | 5.38 | 5.49 | 4.96 | –
COc1ccc(C(=O)c2ccc(F)cc2)cc1OCC(=O)OC[C@@H]1C=C[C@H](n2cc(C)c(=O)[nH]c2=O)O1 | 4.44 | 4.54 | 4.39 | 4.42 | –
COc1ccc(C(=O)c2ccccc2Cl)cc1OCC(=O)OC[C@@H]1C=C[C@H](n2cc(C)c(=O)[nH]c2=O)O1 | 4.34 | – | 4.39 | – | –
COc1ccc(C(=O)c2ccc(F)cc2)cc1OC(=O)CCC(=O)OC[C@@H]1C=C[C@H](n2cc(C)c(=O)[nH]c2=O)O1 | 4.75 | 5.08 | 4.65 | 4.69 | –
